Most compounds without a hit are left out; they make up all but 2.1% or so of the library.
DNMT1 inh – blocks human DNA methyltransferase DNMT1. P26358. DNMT1 molecular beacon, Hinp1I cleavage, fluorescence. inhibition (reported as % activation of signal), % at 10 µM. actives 0.83% (n = 360,000); in the data active means inhibition above about 50%
LMPTP block – LMPTP (human) inhibition; P24666; inhibition, % at 20 µM; actives 0.22% (n = 360,000); recombinant LMPTP-A, OMFP fluorogenic substrate, fluorescence intensity;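 active means compounds that cut the enzyme signal by at least half of the control window in the single-dose screen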;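 further: plate controls were DMSO wells with enzyme plus substrate for no effect and substrate without enzyme for full effect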
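Assay system: LMPTP-A enzyme. Input: 0.625 nM LMPTP-A final. Probe or stimulus: 400 µM OMFP. Compound dosing: single 20 µM dose. Schedule: 50 min dark incubation at room temperature. Detection: fluorescence intensity of OMFP turnover product. Read-out: percent inhibition versus substrate-only and uninhibited controls. Benchmarks: no-enzyme low control, uninhibited high control.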
SUMO1-SIM PPI – SUMO1-SIM interaction modulation; AID 602429; actives 0.33% (n = 360,000); inhibition, % at 20 µM; SUMO1 binding to a labelled peptide, TR-FRET, 1 h; P63165; in the data active means inhibition above about 37%
Scp1 inh – blocks human Scp-1 phosphatase activity; actives 0.88% (n = 340,000); Recombinant Scp1, phosphopeptide, malachite green phosphate absorbance; inhibition, % at 20 µM; AID 493091; Q9GZU7;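 active means inhibition above about 50% at 20 µM, limit read from the data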;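 further: plate controls were DMSO wells with enzyme for no effect and wells lacking enzyme for full effect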
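Times: enzyme reaction 45 min at room temperature, colour 5 min, stabilisation 30 min. Material: SCP-1 catalytic fragment, aa 76-261. Medium: Acidic Tris acetate buffer with magnesium and detergent. Signal: colorimetric free-phosphate detection, absorbance 630 nm. Read-out basis: % inhibition of SCP-1 phosphate liberation. Reagent: Phosphorylated 17-residue peptide substrate.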
STEP block – blocks human striatal-enriched tyrosine phosphatase; P54829; recombinant STEP, OMFP fluorogenic substrate, fluorescence; inhibition, % at 20 µM; actives 0.25% (n = 360,000); AID 588621;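 active means inhibition at 20 µM, scaled per plate between control wells, above about 37%, limit read from the data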;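 further: 0% = DMSO with enzyme and substrate and 100% = substrate only without enzyme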
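System: STEP (striatal-enriched tyrosine phosphatase) enzyme, cell-free; medium: Bis-Tris pH 6.0 buffer with DTT, detergent; dosing: 20 µM, 1% DMSO; times: reaction 20 min, ambient temperature; detection: fluorescence, 480/540 nm; read-out basis: normalized % inhibition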
GRK2 inh – human GRK2 inhibition via aptamer displacement. P25098. bead flow cytometry, FAM-aptamer displacement from GRK2. inhibition of aptamer binding, % at 10 µM. actives 0.59% (n = 330,000). AID 488847;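 active means inhibition of aptamer binding above 40%, roughly 3 SD of noise, on plates passing a quality check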;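 further: median bead fluorescence of bound FAM aptamer so fluorescent compounds give negative values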
STEP inh conf – STEP (human) phosphatase inhibition, single concentration confirmation; shares compounds with STEP block; recombinant STEP, OMFP fluorogenic substrate, fluorescence; inhibition, % at 20 µM; actives 32% (n = 520); call rule not given here;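 further: 0% = enzyme with substrate plus DMSO and 100% = substrate without enzyme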
Starred values were filed as active, the others as inactive; . = no result given.

SMILES	DNMT1 inh	LMPTP block	SUMO1-SIM PPI	Scp1 inh	STEP block	GRK2 inh	STEP inh conf
COc1cnn(-c2ccc(C)cc2)c(=O)c1Cl	-2	0	-6	1	0	1	.
CC(=O)Nc1ccccc1-c1nc2ccccc2nc1OCC(=O)c1ccc(Cl)cc1	-2	-1	-1	-4	57*	4	-3
CC(=O)N1Cc2cc(C(=O)NCC(F)(F)F)nc(-c3cccc(-c4cccnc4)c3)c2[C@@H]1CCO	.	-2	0	.	.	.	.
S=C(Nc1ccccc1Cl)NC1CCC(NC(=S)Nc2ccccc2Cl)CC1 (stereo not drawn)	20	-3	2	-5	44*	0	4
CCN1CCN(C(=S)c2ccc(OCC(=O)NCc3ccccc3)cc2)CC1	-3	-2	2	-5	64*	1	25*
COc1cc(/C=C2/SC(=S)N(CC(=O)O)C2=O)ccc1OCC(=O)Nc1ccc(C)c(C)c1	1	-1	11	.	91*	0	56*
N/C(=N\OC(=O)CCCc1ccccc1)c1cccc([N+](=O)[O-])c1	-3	2	-22	-10	55*	0	15
Cc1cccc(NC(=O)c2cc3c(=O)n4ccccc4nc3s2)c1	41	8	30	7	84*	0	0
CCN1CCN(C(=S)c2ccc(Cl)c(Cl)c2)CC1	2	-1	1	-9	91*	5	51*
O=C(O)c1ccccc1-c1ccc(/C=C2\SC(=O)N(c3ccccc3)C2=O)o1	14	1	-12	26	10	11	.
O=C(Oc1ccc(/C=N/NC(=O)c2ccccn2)cc1)c1ccc(Br)cc1	26	55*	-1	-6	55*	2	1
S=C(Nc1ccccc1Cl)N(CCCN1CCOCC1)Cc1ccccn1	0	-3	2	3	-2	3	.
CCOc1ccc(N2CC(C(=O)NC3CCCC3)CC2=O)cc1 (stereo not drawn)	2	-1	1	4	2	2	.
CCC(C)c1ccccc1NC(=O)c1cccnc1 (stereo not drawn)	-1	0	0	-4	-2	4	.
COc1ccc(C2C(C(=O)c3ccco3)=C(O)C(=O)N2c2nnc(C)s2)cc1 (stereo not drawn)	5	-1	-15	-1	-5	0	.
CCCN(C(=O)Cn1ncc2c(=O)oc3ccccc3c21)c1cccc(C)c1	-4	-1	1	-8	0	6	.
Cc1ccc(C(=S)N2CCN(Cc3ccccc3)CC2)cc1	2	1	-4	2	87*	0	34
O=C(Nc1ccc(Br)cc1)C1CCN(c2cnccn2)CC1	0	0	1	-2	-2	2	.
O=c1c2ccc([N+](=O)[O-])cc2ncn1Cc1ccccc1C(F)(F)F	4	0	-6	-5	-4	0	.
CCc1ccccc1NC(=O)N1CCCC(CCC(=O)N(C)CCc2ccccn2)C1 (stereo not drawn)	1	1	2	-4	117*	0	12
COc1cc(C2Nc3cccc4cccc(c34)N2)ccc1OC(C)=O	-9	10	16	0	14	0	.
Cc1ccc(NC(=O)C(c2ccccc2)N2CCN(CC(=O)N3CCOCC3)CC2)cc1Cl (stereo not drawn)	23	7	0	48	46*	29	-10
CSc1nc(N)n2nc(-c3ccc(Cl)cc3)cc2n1	8	1	1	-21	-2	0	.
O=C(COc1ccc(/C=N/NC(=O)c2ccncc2)cc1)Nc1ccc([N+](=O)[O-])cc1	-2	9	42*	-3	80*	0	84*
CCN1CCN(C(=S)c2ccc(-c3ccccc3)cc2)CC1	0	-1	-1	-1	42*	17	25
Cc1ccc(N=C2NC(=O)/C(=C/c3cccnc3)S2)cc1C	0	10	-7	38	45*	1	15
